Compound activity: PubChem, several laboratories
The list is not random: actives were taken first. Their share in the collection is about 2%.
NTR1 ag = NTR1 (human) agonism; activation, % at 20 µM; NTR1-U2OS beta-arrestin-GFP spot imaging, agonist mode; P30989; hit rate 0.17% among 330,000; AID 493036;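 active means activation at or above 40% of the spot to cytoplasm intensity ratio, with at least 20 cells analyzed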;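 further: 0% = DMSO without peptide and 100% = 100 nM NTR1 peptide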
CAL PDZ FP-1 = CAL PDZ (human) peptide binding inhibition | hit rate 0.92% among 300,000 | Q9HD26 | inhibition, % at 24.9 µM | purified CAL PDZ, TMR-peptide fluorescence polarization, 1 h;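 active means mean inhibition of at least 30% with at least half of replicates also reaching 30%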;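 further: 0% = DMSO neutral control and 100% = excess unlabeled competitor peptide PRC23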
PKA-R1A activ = PKA-R1A complex activation | PKA-R1A dissociation, Cy5-IP20 fluorescence polarization; scaled: DMSO 0%, 113 µM cGMP 100% | activation, % at 11.4 µM | hit rate 0.083% among 340,000;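 active means percent activation above the mean of all tested compounds plus 3 SD, cut at about 19% in these data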;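 further: higher means more PKAc released from R1A so a rise in polarization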
dFosB act = activators of mouse delta FosB homodimer; hit rate 0.99% among 340,000; P13346; activation, % at 25 µM; purified delta FosB, TAMRA-CDK5 oligo fluorescence polarization; percent of positive-control signal above neutral wells;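 active means mean activation above about 17%, with every replicate also reaching it, limit read from the data, passing the limit was not always enough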
CAL PDZ FP-2 = inhibitors of human CAL PDZ peptide binding; inhibition, % at 20 µM; hit rate 0.02% among 330,000; purified CAL PDZ, TMR-peptide fluorescence polarization, 1 h; Q9HD26;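 active means highest replicate inhibition of at least 40%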;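 further: plate controls were DMSO neutral control wells for no effect and unlabeled competitor peptide control wells for full effect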
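material = purified tagged CAL PDZ domain construct (CerCALP) | buffer or medium = sodium phosphate/NaCl buffer pH 7.4 with TCEP, IgG, Thesit | reagent = TMR-labelled reporter peptide T*-PRC34 bound in PDZ groove | incubation = 1 h room-temperature incubation prior to read | measured by = fluorescence polarization (mP) | evaluation = percent inhibition from loss of millipolarization | control set = unlabelled peptide and DMSO controls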
PKA-R2B act = activates the human PKA-R2B holoenzyme complex. PKA-R2B holoenzyme dissociation, Cy5-IP20 fluorescence polarization; R2B truncated from residue 108, S112A mutant; 0% DMSO only, 100% 113 µM cGMP. hit rate 0.079% among 340,000. activation, % at 11.4 µM;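 active means activation above a cutoff set at the mean over all compounds plus 3 SD, cut at about 18% in these data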;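 further: higher means more holoenzyme dissociation and a rise in polarization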
Target sequence (P31323 whole entry, looked up, other chains not shown, the tested form may be a part): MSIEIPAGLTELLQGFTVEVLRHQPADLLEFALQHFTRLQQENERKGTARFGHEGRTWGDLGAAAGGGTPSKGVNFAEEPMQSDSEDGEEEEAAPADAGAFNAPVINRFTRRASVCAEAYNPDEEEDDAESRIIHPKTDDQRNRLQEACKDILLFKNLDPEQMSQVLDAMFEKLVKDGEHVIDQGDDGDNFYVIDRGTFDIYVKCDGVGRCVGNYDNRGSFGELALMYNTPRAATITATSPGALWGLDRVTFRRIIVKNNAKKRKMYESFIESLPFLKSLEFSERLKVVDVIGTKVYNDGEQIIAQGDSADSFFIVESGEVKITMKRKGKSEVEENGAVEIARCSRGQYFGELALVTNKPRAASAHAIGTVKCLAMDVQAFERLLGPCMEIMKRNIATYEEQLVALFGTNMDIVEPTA
The depositor's hits bear a star; / = not tested or not shown; + = active, no number.

SMILES	NTR1 ag	CAL PDZ FP-1	PKA-R1A activ	dFosB act	CAL PDZ FP-2	PKA-R2B act
CCN(CC(=O)Nc1ccc(NC(C)=O)cc1)C(=O)/C=C/c1ccc([N+](=O)[O-])cc1	0	-4	-2	4	-2	-11
O=C(COc1ccc(Cl)cc1Cl)Nc1ccccn1	3	-1	1	-3	-3	0
Cn1c(=O)n(C)c2cc(NC(=O)c3ccccc3)ccc21	/	/	-2	/	/	-2
COc1ccccc1NC(=O)C/C(N)=N/OCC(=O)Nc1cccc(Cl)c1	-1	-2	-12	-4	0	-2
COc1ccc(NS(=O)(=O)c2cc(NC(=O)c3cc(F)c(F)cc3Cl)ccc2N2CCOCC2)cc1	-1	-5	1	21*	-2	-7
O=C(c1ccc(N2CCCC2=O)cc1)N1CCN(c2ccccc2F)CC1	0	56*	4	-5	-1	-3
Cc1ccccc1NC(=S)N(Cc1ccco1)C(C)c1cccs1 (centres undefined)	4	47*	-5	-8	19	-1
Cc1ccc(Nc2cc(C)c3c(O)cccc3n2)cc1C	22	2	2	39*	1	-8
CCC(CC)NC(=O)COC(=O)c1ccc(OCC(=O)Nc2ccccc2OC)c(OC)c1	1	44*	1	-5	1	-4
CN(CCOc1ccccc1)C(=O)c1ccc2c(c1)OCO2	-2	62*	-12	-4	0	-4
CCCCN(Cc1ccc(C(=O)N[C@H](C(=O)O)C(C)C)cc1)C(=O)C(c1ccccc1)c1ccccc1	2	/	-5	-1	-1	9
Cc1ccc(S(=O)(=O)NCC(=O)OCC(=O)N(C)C2CCCCC2)cc1	-1	-2	-2	-4	-1	1
C1CCCC(NC2=NCCO2)CCC1	1	59*	8	2	-1	-2
Cn1cnnc1Sc1cc(N2CCN(S(=O)(=O)c3ccc(Cl)c(Cl)c3)CC2)ccc1[N+](=O)[O-]	1	-3	6	-4	0	-2
CN(C)CCCn1c2c(c(SCC(=O)Nc3cccc4ccccc34)nc1=O)CCCC2	1	49*	-6	-5	-3	-10
CCOc1ccc(S(=O)(=O)N2CCC(C(=O)N3CCc4ccccc4C3)CC2)cc1	-1	-3	-5	-10	-1	9
Nc1c(S(=O)(=O)c2cccs2)c2nc3ccccc3nc2n1/N=C/c1cccc(O)c1	24	49*	4	4	-2	4
COc1cc2c(cc1OC)C(c1ccc(-c3ccccc3Cl)o1)=NCC2	58*	-2	-1	15	-3	-6
CCCCS(=O)(=O)N1CCCC(C(=O)NCCc2ccccc2)C1 (centres undefined)	-1	-3	-10	1	-1	-13
COc1ccc(C(=O)Nc2c3c(nn2-c2ccc([N+](=O)[O-])cc2)CS(=O)(=O)C3)cc1	-2	-3	-5	1	-2	-4
NC(=O)CNC(=O)C1CCN(S(=O)(=O)c2ccc(-n3cnnn3)cc2)CC1	1	0	-5	-6	-1	9
COc1ccc(-c2nc(N)n(C(=O)c3ccco3)n2)cc1	-1	77*	-1	-6	/	-3
O=C(Nc1cccnc1)c1cc(-c2ccc(Br)cc2)nc2ccccc12	7	68*	-1	-11	0	1
COc1ccc(CNC(=O)c2ccc(N3CCOCC3)c([N+](=O)[O-])c2)cc1	-1	-2	-5	-11	-3	-1
Cc1nnc2ccc(-c3cccc(NC(=O)c4ccco4)c3)nn12	1	3	-1	-5	-3	-3
SMILES	NTR1 ag	CAL PDZ FP-1	PKA-R1A activ	dFosB act	CAL PDZ FP-2	PKA-R2B act
O=S(=O)(NCc1cc(-c2ccc(Cl)cc2)no1)c1ccc(Cl)cc1	-1	44*	-10	-4	-1	-4
N#CCN1C(=O)NC2(CCCc3sccc32)C1=O (centres undefined)	-1	-2	8	-16	-2	-1
O=C(c1cccs1)N1CCN(C(=O)c2cccs2)C1=S	/	3	-6	4	-1	0
COc1cc(/C=C/c2sc3ccccc3[n+]2CCCS(=O)(=O)[O-])ccc1O	0	-7	8	241*	-7	9
Cc1cc(C)c2c(CC(=O)NC(C)C)coc2c1	3	-3	14	-2	-1	9
COc1cccc(CNc2nc3ccccc3n2C)c1O	0	44*	-1	-9	18	5
CCOC(=O)C1CCN(C(=O)c2ccccc2NC(=O)C2=C(C)OCCS2)CC1	0	-4	-10	7	-1	6
CCOc1ccc(-n2cc(C(=O)NC(C)C)c3cc(OC)c(OC)cc3c2=O)cc1	-2	1	7	-16	-2	2
